In ChEMBL document CHEMBL1145017, “Synthesis and in vivo antitumor activity of poly(l-glutamic acid) conjugates of 20S-camptothecin” (J Med Chem, 2003):
In brackets after ≈: the same amount, converted by molar mass.

Key:
[1] = tested on: Mus musculus; test: Effect on in Vivo Growth of s.c. B-16 Melanomas in mice measured ad difference of average times for tumors to reach a volume of 500 mm**3 between treatment and control groups at dose of 35 mg/kg; format: functional
[2] = tested on: Mus musculus; test: Maximum tolerated dose (MTD) in mice bearing s.c. B-16 Melanomas; format: functional
[3] = tested on: Mus musculus; test: Effect on in Vivo Growth of s.c. B-16 Melanomas in mice measured ad difference of average times for tumors to reach a volume of 500 mm**3 between treatment and control groups at dose of 48 mg/kg; format: functional
[4] = tested on: Mus musculus; test: Effect on in Vivo Growth of s.c. B-16 Melanomas in mice measured ad difference of average times for tumors to reach a volume of 500 mm**3 between treatment and control groups at dose of 60 mg/kg; format: functional
[5] = tested on: Mus musculus; test: Effect on in Vivo Growth of s.c. B-16 Melanomas in mice measured ad difference of average times for tumors to reach a volume of 500 mm**3 between treatment and control groups at dose of 75 mg/kg; format: functional
[6] = tested on: Mus musculus; test: Effect on in Vivo Growth of s.c. B-16 Melanomas in mice measured ad difference of average times for tumors to reach a volume of 500 mm**3 between treatment and control groups at dose of 41 mg/kg; format: functional
[7] = species: Mus musculus; test: Maximum tolerated dose (MTD) in mice; format: functional
[8] = tested on: Mus musculus; test: Effect on in Vivo Growth of s.c. HT-29 […] in mice measured ad difference of average times for tumors to reach a volume of 500 mm**3 between treatment and control groups at dose of 24 mg/kg; format: functional
Procedure, shortened: (§1)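 Athymic nude mice bearing human HT-29 colon or NCI-H460 lung carcinoma cells were given a single bolus ip injection, dosed as mg CPT equivalent/kg. Endpoint was TGD in days, the difference in mean time to reach 500 mm³ tumor volume between treated and control groups. Student's t-test vs vehicle.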

[9] = Aqueous solubility was measured; format: physicochemical
Procedure, shortened: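 Conjugate dissolved in aqueous Na₂HPO₄ (0.1 M, pH 7.4) at 37 °C; solubility expressed as mg of conjugate per mL.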

[10] = tested on: Mus musculus; test: Effect on in Vivo Growth of s.c. HT-29 […] in mice measured ad difference of average times for tumors to reach a volume of 500 mm**3 between treatment and control groups at dose of 28 mg/kg; format: functional; procedure, shortened: as §1
[11] = tested on: Mus musculus; test: Effect on in Vivo Growth of s.c. HT-29 […] in mice measured ad difference of average times for tumors to reach a volume of 500 mm**3 between treatment and control groups at dose of 20 mg/kg; format: functional
Procedure, shortened: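 Athymic nude mice bearing human HT-29 colon carcinoma cells got a single bolus ip injection of conjugate, dosed in mg CPT equivalent/kg. Tumor growth delay (days) is the difference in average time for tumors to reach 500 mm³ between treated and control groups. Significance was tested by Student's t-test against vehicle.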

CC[C@@]1(OC(=O)CCCOC(=O)CC[C@H](N)C(=O)O)C(=O)OCc2c1cc1n(c2=O)Cc2cc3ccccc3nc2-1
TGD [1]: 3 days | MTD [2]: ~35 (mg of CPT) kg-1

CC[C@@]1(OC(=O)CNC(=O)CC[C@H](N)C(=O)O)C(=O)OCc2c1cc1n(c2=O)Cc2cc3ccccc3nc2-1
TGD [1]: 2 days | MTD [2]: ~40 (mg of CPT) kg-1

CC[C@@]1(OC(=O)CC[C@H](N)C(=O)O)C(=O)OCc2c1cc1n(c2=O)Cc2cc3ccccc3nc2-1
MTD [2]: >=48 (mg of CPT) kg-1 | TGD [3]: 4 days

CC[C@@]1(OC(=O)CCCNC(=O)CC[C@H](N)C(=O)O)C(=O)OCc2c1cc1n(c2=O)Cc2cc3ccccc3nc2-1
TGD [4]: 1 days | MTD [2]: >=60 (mg of CPT) kg-1

CC[C@@]1(OC(=O)COC(=O)CC[C@H](N)C(=O)O)C(=O)OCc2c1cc1n(c2=O)Cc2cc3ccccc3nc2-1
TGD [5]: 4 days | MTD [2]: >=75 (mg of CPT) kg-1

CC[C@@]1(OC(=O)CCC(NC(=O)CC[C@H](N)C(=O)O)C(=O)O)C(=O)OCc2c1cc1n(c2=O)Cc2cc3ccccc3nc2-1 (stereo not given in full)
TGD [6]: 1 days | MTD [2]: >=41 (mg of CPT) kg-1

CC[C@@]1(OC(=O)CNC(=O)CNC(=O)CNC(=O)CC[C@H](N)C(=O)O)C(=O)OCc2c1cc1n(c2=O)Cc2cc3ccccc3nc2-1
MTD [7]: <34 (mg of CPT) kg-1 | TGD [8]: 7 days | solubility [9]: 33 mg/mL (≈ 50.9 mM)

CC[C@@]1(OC(=O)CNC(=O)CNC(=O)CC[C@H](N)C(=O)O)C(=O)OCc2c1cc1n(c2=O)Cc2cc3ccccc3nc2-1
MTD [7]: >=28 (mg of CPT) kg-1 | TGD [10]: 4 days | solubility [9]: 34 mg/mL (≈ 57.5 mM)

CC[C@@]1(O)C(=O)OCc2c1cc1n(c2=O)Cc2cc3ccccc3nc2-1 [CAMPTOTHECIN]
MTD [7]: ~20 (mg of CPT) kg-1 | TGD [11]: 17 days
